ChEMBL document CHEMBL1140227, “Histone deacetylase inhibitors through click chemistry” (J Med Chem, 2008)

Experiments:
Type in all cases: functional
[1] = test system: UO-31; assay: Growth inhibition of human UO31 cells at 10 uM relative to control; settings: values are per cent of control
Summary of the method: (§1)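 Single-dose NCI human tumour cell line screen, run by the NIH. Percent inhibition of cell line growth was calculated by comparison with untreated samples.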

[2] = test system: Melanoma cell; assay: cells; settings: Homo sapiens
[3] = test system: HOP-62; assay: Growth inhibition of human HOP62 cells at 10 uM relative to control; settings: values are per cent of control
Summary of the method: (§2)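 Single-dose preliminary screen in the NCI human cancer cell line panel, run by the NIH. Percent inhibition of cell line growth was calculated by comparison with untreated samples.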

[4] = test system: SNB-19; assay: Growth inhibition of human SNB19 cells at 10 uM relative to control; settings: values are per cent of control; summary of the method: as §2
[5] = test system: NCI-H522; assay: Growth inhibition of human NCI-H522 cells at 10 uM relative to control; settings: values are per cent of control; summary of the method: as §2
[6] = test system: SF-295; assay: Growth inhibition of human SF295 cells at 10 uM relative to control; settings: values are per cent of control; summary of the method: as §2
[7] = test system: SK-MEL-2; assay: Growth inhibition of human SK-MEL-2 cells at 10 uM relative to control; settings: values are per cent of control; summary of the method: as §2
[8] = test system: MDA-MB-231; assay: Growth inhibition of human MDA-MB-231 cells at 10 uM relative to control; settings: values are per cent of control; summary of the method: as §2
[9] = test system: SNB-75; assay: Growth inhibition of human SNB75 cells at 10 uM relative to control; settings: values are per cent of control; summary of the method: as §1
[10] = test system: SK-MEL-5; assay: Growth inhibition of human SK-MEL-5 cells at 10 uM relative to control; settings: values are per cent of control; summary of the method: as §2
[11] = test system: DU-145; assay: Growth inhibition of human DU145 cells at 10 uM relative to control; settings: values are per cent of control; summary of the method: as §2
[12] = test system: M14; assay: Growth inhibition of human M14 cells at 10 uM relative to control; settings: values are per cent of control; summary of the method: as §2
[13] = test system: MOLT-4; assay: Growth inhibition of human MOLT4 cells at 10 uM relative to control; settings: values are per cent of control; summary of the method: as §2
[14] = test system: OVCAR-8; assay: Growth inhibition of human OVCAR8 cells at 10 uM relative to control; settings: values are per cent of control; summary of the method: as §2
[15] = test system: OVCAR-4; assay: Growth inhibition of human OVCAR4 cells at 10 uM relative to control; settings: values are per cent of control; summary of the method: as §2
[16] = test system: BT-549; assay: Growth inhibition of human BT549 cells at 10 uM relative to control; settings: values are per cent of control; summary of the method: as §2
[17] = test system: T47D; assay: Growth inhibition of human T47D cells at 10 uM relative to control; settings: values are per cent of control; summary of the method: as §1
[18] = test system: HCC 2998; assay: Growth inhibition of human HCC2998 cells at 10 uM relative to control; settings: values are per cent of control; summary of the method: as §2
[19] = test system: HT-29; assay: Growth inhibition of human HT-29 cells at 10 uM relative to control; settings: values are per cent of control; summary of the method: as §2
[20] = test system: Malme-3M; assay: Growth inhibition of human MALME-3M cells at 10 uM relative to control; settings: values are per cent of control; summary of the method: as §2
[21] = test system: NCI-H23; assay: Growth inhibition of human NCI-H23 cells at 10 uM relative to control; settings: values are per cent of control; summary of the method: as §2
[22] = test system: EKVX; assay: Growth inhibition of human EKVX cells at 10 uM relative to control; settings: values are per cent of control; summary of the method: as §2
[23] = test system: K562; assay: Growth inhibition of human K562 cells at 10 uM relative to control; settings: values are per cent of control; summary of the method: as §2
[24] = test system: UACC-62; assay: Growth inhibition of human UACC62 cells at 10 uM relative to control; settings: values are per cent of control; summary of the method: as §1
[25] = test system: NCI-H460; assay: Growth inhibition of human NCI-H460 cells at 10 uM relative to control; settings: values are per cent of control; summary of the method: as §2
[26] = cells; settings: Homo sapiens, Cancer cell lines
[27] = test system: HCT-116; assay: Growth inhibition of human HCT116 cells at 10 uM relative to control; settings: values are per cent of control; summary of the method: as §2
[28] = test system: TK-10; assay: Growth inhibition of human TK10 cells at 10 uM relative to control; settings: values are per cent of control; summary of the method: as §1
[29] = test system: UACC-257; assay: Growth inhibition of human UACC257 cells at 10 uM relative to control; settings: values are per cent of control; summary of the method: as §1
[30] = Growth inhibition of human RPMI8266 cells at 10 uM relative to control; settings: values are per cent of control; summary of the method: as §2
[31] = cells; settings: Homo sapiens, Cancer cell lines; remark: listed apart in the source

For `O=C(/C=C/c1cn(CC(=O)c2ccccc2)nn1)NO`, the growth, % of control at 10 µM [1] was 45.3%, the inhibition at 10 µM [2] was 60% and the growth, % of control at 10 µM [3] was 30.1%. It also gave a growth, % of control at 10 µM [4] of 101%, a growth, % of control at 10 µM [5] of 31.1% and a growth, % of control at 10 µM [6] of 15.3%. For the same molecule, the growth, % of control at 10 µM [7] was 61.7%, the growth, % of control at 10 µM [8] was 96.9% and the growth, % of control at 10 µM [9] was 53.9%. The growth, % of control at 10 µM [10] was 92.9%, the growth, % of control at 10 µM [11] was 75.2% and the growth, % of control at 10 µM [12] was 49.5%. For the same molecule, the growth, % of control at 10 µM [13] was 83%, the growth, % of control at 10 µM [14] was 45.1% and the growth, % of control at 10 µM [15] was 77.8%. The growth, % of control at 10 µM [16] was 72.1%, the growth, % of control at 10 µM [17] was 64.7% and the growth, % of control at 10 µM [18] was 71.1%. It also gave a growth, % of control at 10 µM [19] of 60%, a growth, % of control at 10 µM [20] of 6.42% and a growth, % of control at 10 µM [21] of 69.2%. The growth, % of control at 10 µM [22] was 54.6%, the growth, % of control at 10 µM [23] was 72.3% and the growth, % of control at 10 µM [24] was 61.2%. The growth, % of control at 10 µM [25] was 62.5%, the growth percent at 10 µM [26] was 65% and the growth, % of control at 10 µM [27] was 30.7%. It also gave a growth, % of control at 10 µM [28] of 46.7%, a growth, % of control at 10 µM [29] of 43.9% and a growth, % of control at 10 µM [30] of 55.6%. It also gave an inhibition at 10 µM [31] of 67%.
